What all share (experiment): fluorescence-binding assay
One test has as its target T1, JHAMT1 (Bombyx mori, UniProt Q767F1).
T1 sequence (Q767F1 1-278): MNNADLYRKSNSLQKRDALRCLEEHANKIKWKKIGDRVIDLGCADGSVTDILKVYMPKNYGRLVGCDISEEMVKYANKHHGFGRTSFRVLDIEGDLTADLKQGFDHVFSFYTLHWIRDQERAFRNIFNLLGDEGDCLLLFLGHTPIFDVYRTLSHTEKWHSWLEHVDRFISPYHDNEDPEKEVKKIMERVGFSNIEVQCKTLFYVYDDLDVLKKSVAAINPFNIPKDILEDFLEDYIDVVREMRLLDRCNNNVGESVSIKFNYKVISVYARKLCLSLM
In outline:
(§1)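 Intrinsic tryptophan fluorescence quenching used 2 μM recombinant B. mori JHAMT (wild type or point mutant) in 20 mM Tris-HCl pH 8.0, 200 mM NaCl, equilibrated 2 min at 25 °C. Ligand was titrated at final 0–1.5 mM SAM (cofactor binding) or 0–0.1 mM FA (substrate binding). Excitation was 280 nm with emission recorded 300–450 nm. Kd was fitted from quenching data as mean ± s.d. of n = 3.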

The target of a further test is T2, JHAMT1-D^91A (Bombyx mori, UniProt Q767F1, D91A).
T2 sequence (Q767F1 1-278 D91A): T1 sequence (Q767F1 1-278) with D91A
Put shortly:
as §1

The target of a further test is T3, JHAMT1-T^112A (Bombyx mori, UniProt Q767F1, T112A).
T3 sequence (Q767F1 1-278 T112A): T1 sequence (Q767F1 1-278) with T112A
Put shortly:
as §1

The next test concerns the target T4, JHAMT2 (Bombyx mori, UniProt A0A8M0FGR8).
T4 sequence (A0A8M0FGR8 1-267): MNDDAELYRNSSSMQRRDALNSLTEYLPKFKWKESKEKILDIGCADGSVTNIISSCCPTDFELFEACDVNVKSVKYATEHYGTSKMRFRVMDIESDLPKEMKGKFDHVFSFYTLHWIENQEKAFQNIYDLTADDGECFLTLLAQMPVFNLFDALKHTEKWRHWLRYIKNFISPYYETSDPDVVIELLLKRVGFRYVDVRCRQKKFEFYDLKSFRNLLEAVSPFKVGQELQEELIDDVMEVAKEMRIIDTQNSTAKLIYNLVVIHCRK
Put shortly: as §1

The next test deals with T5, JHAMT2-D^92A (Bombyx mori, UniProt A0A8M0FGR8, D92A).
T5 sequence (A0A8M0FGR8 1-267 D92A): T4 sequence (A0A8M0FGR8 1-267) with D92A
Put shortly: as §1

A further test deals with T6, JHAMT2-T^113A (Bombyx mori, UniProt A0A8M0FGR8, T113A).
T6 sequence (A0A8M0FGR8 1-267 T113A): T4 sequence (A0A8M0FGR8 1-267) with T113A
In outline:
as §1

Changes are numbered by the printed parent chain.

Broadly, the Kd is the free concentration of one partner at which half of the binding sites on the other are occupied at equilibrium, for simple one-to-one binding. As to `C[S+](CC[C@H](N)C(=O)[O-])C[C@H]1O[C@@H](n2cnc3c(N)ncnc32)[C@H](O)[C@@H]1O` (stereo partly drawn) [SAM, S-adenosyl-L-methionine], the Kd at JHAMT1 is 38.7 ± 3.42 µM; on JHAMT1-D^91A, 229 ± 18.1 µM; at JHAMT1-T^112A, 191 ± 12.7 µM; on JHAMT2, 42.6 ± 5.83 µM; at JHAMT2-D^92A it was 261 ± 18.1 µM; on JHAMT2-T^113A, 144 ± 9.91 µM.
